# In ChEMBL document CHEMBL4834477, “Synthesis and biological evaluation of novel purinyl quinazolinone derivatives as PI3Kδ-specific inhibitors for the treatment of hematologic malignancies” (Bioorg Med Chem, 2021):
# Active and inactive are the calls of the source. No cut-off for these calls is given here.
# Experiments:
# [1] = molecular target: Phosphatidylinositol 4,5-bisphosphate 3-kinase catalytic subunit gamma isoform (Homo sapiens, UniProt P48736); assay: Inhibition of recombinant human full length His-tagged p110gamma expressed in baculovirus expression system measured after 60 mins in presence of ATP by ATP-competitive binding assay
# Sequence of Phosphatidylinositol 4,5-bisphosphate 3-kinase catalytic subunit gamma isoform (P48736 whole entry, canonical isoform): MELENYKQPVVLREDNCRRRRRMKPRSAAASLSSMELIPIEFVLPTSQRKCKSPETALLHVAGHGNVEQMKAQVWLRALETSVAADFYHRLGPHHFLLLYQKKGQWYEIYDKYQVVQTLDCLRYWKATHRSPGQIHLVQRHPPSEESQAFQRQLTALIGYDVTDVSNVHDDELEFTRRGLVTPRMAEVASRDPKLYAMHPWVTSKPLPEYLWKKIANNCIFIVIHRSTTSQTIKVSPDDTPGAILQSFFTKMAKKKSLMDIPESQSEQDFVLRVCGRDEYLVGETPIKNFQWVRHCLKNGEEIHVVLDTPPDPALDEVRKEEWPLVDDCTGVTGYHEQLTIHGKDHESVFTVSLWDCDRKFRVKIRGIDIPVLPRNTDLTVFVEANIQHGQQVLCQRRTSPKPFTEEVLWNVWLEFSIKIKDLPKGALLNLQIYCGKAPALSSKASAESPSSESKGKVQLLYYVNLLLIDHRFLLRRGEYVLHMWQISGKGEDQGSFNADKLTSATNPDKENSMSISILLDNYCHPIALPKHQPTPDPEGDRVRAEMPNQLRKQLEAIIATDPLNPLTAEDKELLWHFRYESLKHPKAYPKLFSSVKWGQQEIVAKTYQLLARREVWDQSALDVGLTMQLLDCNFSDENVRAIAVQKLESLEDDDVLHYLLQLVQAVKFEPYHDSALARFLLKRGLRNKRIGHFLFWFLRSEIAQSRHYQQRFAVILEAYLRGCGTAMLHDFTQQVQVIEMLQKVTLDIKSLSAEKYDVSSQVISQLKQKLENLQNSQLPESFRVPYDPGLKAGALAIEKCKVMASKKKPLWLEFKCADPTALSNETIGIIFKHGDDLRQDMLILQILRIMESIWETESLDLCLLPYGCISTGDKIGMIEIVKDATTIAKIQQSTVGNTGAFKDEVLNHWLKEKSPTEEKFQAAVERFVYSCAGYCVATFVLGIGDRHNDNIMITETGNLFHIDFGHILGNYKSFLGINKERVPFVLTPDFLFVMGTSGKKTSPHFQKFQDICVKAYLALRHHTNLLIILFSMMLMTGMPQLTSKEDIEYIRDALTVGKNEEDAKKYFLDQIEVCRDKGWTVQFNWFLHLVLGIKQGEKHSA
# Procedure, shortened: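 SelectScreen ATP-competitive assay using 10-point titration with 1 μM top final compound concentration. Kinase, substrate and ATP mixed in 30 mM HEPES buffer and reacted 60 min. IC50 taken as the mean of three independent experiments.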
# [2] = molecular target: T1, Phosphatidylinositol 4,5-bisphosphate 3-kinase catalytic subunit delta isoform (Homo sapiens) (UniProt O00329); assay: Inhibition of PI3Kdelta in human SU-DHL-5 cells assessed as inhibition of S6 phosphorylation at 1 to 5 uM measured after 3 hrs by western blot assay; type: cell-based; settings: dose 1-5 µM
# T1 sequence (whole entry): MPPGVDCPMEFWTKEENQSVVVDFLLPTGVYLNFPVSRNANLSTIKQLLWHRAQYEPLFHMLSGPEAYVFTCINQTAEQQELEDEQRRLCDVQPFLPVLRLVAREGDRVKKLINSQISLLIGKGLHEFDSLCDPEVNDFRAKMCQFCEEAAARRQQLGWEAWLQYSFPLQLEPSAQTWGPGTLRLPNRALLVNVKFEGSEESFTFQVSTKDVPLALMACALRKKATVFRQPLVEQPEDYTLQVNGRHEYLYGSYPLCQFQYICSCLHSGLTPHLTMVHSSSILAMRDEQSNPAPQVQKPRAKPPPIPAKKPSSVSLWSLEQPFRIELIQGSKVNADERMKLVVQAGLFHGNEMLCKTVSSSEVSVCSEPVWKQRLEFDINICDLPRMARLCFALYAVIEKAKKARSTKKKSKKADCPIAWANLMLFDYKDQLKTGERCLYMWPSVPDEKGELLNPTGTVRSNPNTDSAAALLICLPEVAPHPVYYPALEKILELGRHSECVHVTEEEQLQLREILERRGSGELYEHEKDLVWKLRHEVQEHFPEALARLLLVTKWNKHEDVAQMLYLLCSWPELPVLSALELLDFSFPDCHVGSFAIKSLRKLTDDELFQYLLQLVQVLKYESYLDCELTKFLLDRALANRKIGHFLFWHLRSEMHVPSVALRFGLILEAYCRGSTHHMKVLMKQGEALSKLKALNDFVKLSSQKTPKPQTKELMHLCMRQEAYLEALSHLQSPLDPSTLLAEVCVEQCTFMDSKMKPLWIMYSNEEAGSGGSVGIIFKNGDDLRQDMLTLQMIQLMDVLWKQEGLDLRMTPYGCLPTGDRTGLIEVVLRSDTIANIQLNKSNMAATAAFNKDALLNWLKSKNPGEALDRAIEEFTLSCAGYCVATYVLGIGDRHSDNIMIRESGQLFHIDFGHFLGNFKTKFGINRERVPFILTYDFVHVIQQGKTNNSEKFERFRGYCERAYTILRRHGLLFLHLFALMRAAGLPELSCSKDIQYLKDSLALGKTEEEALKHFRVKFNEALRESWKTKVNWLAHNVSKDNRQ
# Procedure, shortened: (§1)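 Treatment lasted 3 h: SUDHL-5 at 1 μM, MOLT-4 at 5 μM. Cells washed twice in cold PBS and lysed. Proteins resolved on 10–12% SDS-PAGE and blotted to PVDF. Probed for p-AKT S473, p-AKT T308, p-S6 and p-4E-BP1, with β-actin as loading control.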
# [3] = molecular target: T1, Phosphatidylinositol 4,5-bisphosphate 3-kinase catalytic subunit delta isoform (Homo sapiens); assay: Inhibition of PI3Kdelta in human MOLT-4 cells assessed as inhibition of S6 phosphorylation at 1 to 5 uM measured after 3 hrs by western blot assay; type: cell-based; settings: dose 1-5 µM; procedure, shortened: as §1
# [4] = molecular target: T1, Phosphatidylinositol 4,5-bisphosphate 3-kinase catalytic subunit delta isoform (Homo sapiens); assay: Inhibition of PI3Kdelta in human MOLT-4 cells assessed as inhibition of 4EBP1 phosphorylation at 1 to 5 uM measured after 3 hrs by western blot assay; type: cell-based; settings: dose 1-5 µM; procedure, shortened: as §1
# [5] = system: SU-DHL10; assay: Induction of apoptosis in human SU-DHL-10 cells assessed as viable cells at 20 uM measured after 24 hrs by AnnexinV-FITC/PI staining based flowcytometry method (reference value: 90%); type: functional; settings: read-out: Activity
# Procedure, shortened: (§2)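 Cells exposed to 20 μM compound for 24 h, washed with cold PBS, and stained with Annexin V-FITC and propidium iodide for 15 min at room temperature. Viable, early apoptotic, late apoptotic and necrotic populations quantified by flow cytometry.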
# [6] = system: MOLT-4; assay: Induction of apoptosis in human MOLT-4 cells assessed as viable cells at 20 uM measured after 24 hrs by AnnexinV-FITC/PI staining based flowcytometry method (reference value: 95.3%); type: functional; settings: read-out: Activity; procedure, shortened: as §2
# [7] = system: MOLT-4; assay: Induction of apoptosis in human MOLT-4 cells assessed as early apoptotic cells at 20 uM measured after 24 hrs by AnnexinV-FITC/PI staining based flowcytometry method (reference value: 2.04%); type: functional; procedure, shortened: as §2
# [8] = Toxicity in Balb/c nude mouse xenografted with human MOLT-4 cells assessed as changes in body weight at 10 mg/kg, po administered via gavage qd for 57 days; type: organism-based; settings: in vivo, 1368 h, dose 10 mg/kg/day, time 57 day
# Procedure, shortened: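 MOLT-4 cells (2×10^6 in 0.1 mL D-PBS) implanted subcutaneously on the back of BALB/c-nude mice. Once tumours grew, mice were dosed daily by oral gavage at 10 mg/kg for 57 consecutive days. Tumours measured by caliper, with volume = ½ × […]. Body weight was tracked over the same period.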
# [9] = Cmax in Sprague-Dawley rat at 3 mg/kg, po measured for 24 hrs by LC-MS/MS analysis; type: ADME, organism-based; set-up: route oral, time 24 hrs, dose 3 mg/kg; settings: in vivo
# Procedure, shortened: (§3)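 Sprague-Dawley rats dosed orally at 1 or 3 mg/kg, three animals per group. Blood sampled at 0.25, 0.5, 1, 2, 4, 8 and 24 h post-dose. Plasma separated by centrifugation, extracted and quantified by LC-MS/MS. PK parameters (Cmax, AUClast, Tmax, t1/2) derived by non-compartmental software.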
# [10] = molecular target: T1, Phosphatidylinositol 4,5-bisphosphate 3-kinase catalytic subunit delta isoform (Homo sapiens); assay: Inhibition of PI3Kdelta in human SU-DHL-5 cells assessed as inhibition of AKT phosphorylation at Thr308 residue at 1 to 5 uM measured after 3 hrs by western blot assay; type: cell-based; settings: dose 1-5 µM; procedure, shortened: as §1
# [11] = Cmax in Sprague-Dawley rat at 1 mg/kg, po measured for 24 hrs by LC-MS/MS analysis; type: ADME, organism-based; set-up: route oral, dose 1 mg/kg, time 24 hrs; settings: in vivo; procedure, shortened: as §3
# [12] = Tmax in Sprague-Dawley rat at 1 mg/kg, po measured for 24 hrs by LC-MS/MS analysis; type: ADME, organism-based; settings: in vivo; procedure, shortened: as §3
# [13] = Half life in Sprague-Dawley rat at 1 mg/kg, po measured for 24 hrs by LC-MS/MS analysis; type: ADME, organism-based; settings: in vivo; procedure, shortened: as §3
# [14] = species on record: Homo sapiens; assay: Selectivity ratio of IC50 for recombinant human full length His-tagged p110gamma expressed in baculovirus expression system to IC50 for recombinant human full length His-tagged p110delta/p85alpha expressed in baculovirus expression system
# [15] = system: MOLT-4; assay: Antiproliferative activity against human MOLT-4 cells assessed as reduction in cell viability at 20 uM by CellTiter-Glo luminescent cell viability assay relative to idelalisib; type: functional
# Procedure, shortened: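 Cells were seeded at 5x10^4 per well and exposed to the compound at a single concentration: 10 μM for SUDHL-5 and 20 μM for MOLT-4. CellTiter-Glo reagent was added 1:1, mixed for 2 min to lyse the cells, and held 10 min at room temperature before reading luminescence. Readings were background-subtracted and normalized to control wells.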
SMILES,IC50 [1],inhibition [2],inhibition [3],inhibition [4],viability at 20 µM [5],viability at 20 µM [6],Activity [7],Activity [8],Cmax [9],inhibition [10],Cmax [11],Tmax [12],half-life [13],Ratio IC50 [14],fold change (FC) [15]
O=c1c2c(F)cccc2nc([C@@H](Nc2ncnc3nc[nH]c23)C2CC2)n1-c1ccccc1,19.1 nM,Active,Active,Active,19.7%,49.5%,17.8%,Non-Toxic,41.9 ng/mL,Active,18.3 ng/mL,0.5 h,10.2 h,–,–
Cc1cccc2nc([C@@H](Nc3ncnc4nc[nH]c34)C3CC3)n(-c3ccccc3)c(=O)c12,–,Active,Active,Active,15%,41%,13.4%,Non-Toxic,11.1 ng/mL,Active,–,–,–,95.5,5
